Reference: ChEMBL document CHEMBL1127530 (J Med Chem, 1994)

Experiments:
[1] = system: WiDr; test: Cytotoxic effect on WiDr human colon cells; type: functional, cell-based
[2] = target: Epidermal growth factor receptor (Homo sapiens) (UniProt P00533); settings: A-431, 150 uM
[3] = system: MCF7; test: Cytotoxic effect on MCF-7 human breast carcinoma cells; type: functional, cell-based
[4] = system: HFF; test: (§1) Inhibition of EGF-induced mitogenesis in human foreskin fibroblasts; type: functional, cell-based
[5] = system: HFF; test: Inhibition of PDGF-induced mitogenesis in human foreskin fibroblasts; type: functional, cell-based
[6] = system: ANN-1; test: Cytotoxic effect on v-abl transformed murine ANN-1 cells; type: functional, cell-based; settings: Mus musculus
How it was run: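 Abelson virus-transformed ANN-1 murine fibroblasts expressing the gag-abl tyrosine kinase, 2 × 10^4 cells in DMEM with 10% fetal calf serum; compounds in DMF or DMSO, final solvent ≤0.5% v/v. Value is the mean of two determinations.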

[7] = system: NIH3T3; test: Cytotoxic effect on 3T3 cells; type: functional, cell-based; settings: Mus musculus
How it was run: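 3T3 parental fibroblasts, 2 × 10^4 cells in DMEM with 10% fetal calf serum; compounds dissolved or suspended in DMF or DMSO, final solvent ≤0.5% v/v. Value is the mean of two determinations.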

[8] = system: HFF; test: as §1; type: functional, cell-based; remark: listed apart in the source

Epidermal growth factor receptor (Homo sapiens), sequence (P00533 whole entry): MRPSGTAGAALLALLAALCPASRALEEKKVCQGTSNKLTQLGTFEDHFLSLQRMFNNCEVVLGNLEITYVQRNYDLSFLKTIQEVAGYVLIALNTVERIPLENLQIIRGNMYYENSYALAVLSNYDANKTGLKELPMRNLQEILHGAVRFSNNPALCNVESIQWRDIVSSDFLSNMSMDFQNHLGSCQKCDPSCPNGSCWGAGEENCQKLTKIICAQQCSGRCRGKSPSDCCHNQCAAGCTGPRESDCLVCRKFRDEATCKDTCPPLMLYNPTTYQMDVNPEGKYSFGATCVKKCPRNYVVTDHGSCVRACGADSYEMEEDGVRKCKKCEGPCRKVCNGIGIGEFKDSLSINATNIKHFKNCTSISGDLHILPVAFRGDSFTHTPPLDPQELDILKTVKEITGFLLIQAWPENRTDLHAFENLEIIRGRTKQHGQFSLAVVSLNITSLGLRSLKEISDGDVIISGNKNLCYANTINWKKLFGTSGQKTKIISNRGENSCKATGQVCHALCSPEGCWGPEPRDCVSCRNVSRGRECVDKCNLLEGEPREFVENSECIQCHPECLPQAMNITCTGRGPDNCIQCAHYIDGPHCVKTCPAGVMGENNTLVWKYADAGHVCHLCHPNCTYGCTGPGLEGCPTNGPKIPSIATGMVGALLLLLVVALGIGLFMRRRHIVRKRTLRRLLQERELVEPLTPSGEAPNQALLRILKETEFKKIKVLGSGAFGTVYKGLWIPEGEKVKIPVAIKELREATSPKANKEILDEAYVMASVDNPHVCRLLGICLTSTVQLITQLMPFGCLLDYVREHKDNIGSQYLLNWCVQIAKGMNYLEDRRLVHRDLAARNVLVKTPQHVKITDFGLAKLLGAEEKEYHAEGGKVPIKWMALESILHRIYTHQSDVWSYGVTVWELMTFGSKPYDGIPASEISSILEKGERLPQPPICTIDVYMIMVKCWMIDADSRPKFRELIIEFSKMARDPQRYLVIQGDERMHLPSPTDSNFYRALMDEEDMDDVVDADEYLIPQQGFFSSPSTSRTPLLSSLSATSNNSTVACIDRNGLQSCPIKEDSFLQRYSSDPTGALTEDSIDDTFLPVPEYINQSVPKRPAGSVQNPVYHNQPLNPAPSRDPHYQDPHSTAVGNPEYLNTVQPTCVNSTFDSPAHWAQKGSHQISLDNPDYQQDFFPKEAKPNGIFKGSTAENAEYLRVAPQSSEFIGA

SMILES	IC50 [1] [µM]	inhibition [2] [%]	IC50 [3] [µM]	IC50 [4] [µM]	IC50 [5] [µM]	IC50 [6] [µM]	IC50 [7] [µM]	IC50 [8] [µM]
Oc1ccc(-c2nc3ccc(O)cc3s2)cc1	67.2	42	25	6.5	14	13.5	11	13
Oc1cc(O)c2nc(-c3ccc(O)c(O)c3)sc2c1	47.7		41.3	9	68	58.5	47	7
O=c1c(-c2ccc(O)cc2)coc2cc(O)cc(O)c12 [GENISTEIN]	27.7		15.1			8	24	
CC/C(=C(/CC)c1ccc(O)cc1)c1ccc(O)cc1 [DIETHYLSTILBESTROL]			5			3	2.5	
Oc1ccc(-c2nc3cc(O)ccc3s2)cc1	62.2		41.4			25.5	25	
Oc1ccc(-c2nc3ccccc3s2)cc1	68.7		27			77	71.5	
Oc1ccc(-c2nc3cc(O)c(O)cc3s2)cc1O	34.2	38	5.1			32	56.5	
Oc1ccc(-c2nc3c(O)cc(O)cc3s2)cc1	31.2		33.3	16	20	21.5	20	7
Oc1ccc2nc(-c3ccccc3)sc2c1	45.2		27.3			71	79.5	
O=c1c(O)c(-c2ccc(O)c(O)c2)oc2cc(O)cc(O)c12 [QUERCETIN]	40.2		24		100	32.5	39.5	
Oc1cccc(-c2nc3ccc(O)cc3s2)c1	18.3		2.7			17	30.5	
Oc1ccc2nc(-c3ccc(O)c(O)c3)sc2c1	23		17.6			5.5	6	
Oc1ccc(-c2nc3cc(O)c(O)cc3s2)cc1	24.7		8.4			9	13.5	
